This is an account of results in ChEMBL document CHEMBL4411301, “Design, Biological Evaluation, and Molecular Modeling of Tetrahydroisoquinoline Derivatives: Discovery of A Potent P-Glycoprotein Ligand Overcoming Multidrug Resistance in Cancer Stem Cells” (J Med Chem, 2019).

Structures are written as SMILES.

What all share (format): cell-based
The target of data set [1] is ATP-dependent translocase ABCB1 (Homo sapiens, UniProt P08183). In words: Inhibition of MDR1 (unknown origin) expressed in MDCK cells assessed as increase in calcein-AM accumulation after 30 mins by calcein-AM dye based fluorescence assay. The method, boiled down: (§1)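 MDCK-MDR1 or MDCK-MRP1 cells seeded at 30,000/well and grown to confluence overnight. Compound (0.1–100 µM final, in medium) incubated 30 min at 37 °C, then calcein-AM added (2.5 µM final) for 30 min. Cells washed with ice-cold PBS and read at ex 485/em 535 nm. EC50 fitted from % fluorescence increase over untreated vs log dose. Mean ± SEM, three experiments in triplicate.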
ATP-dependent translocase ABCB1, sequence (P08183 whole entry): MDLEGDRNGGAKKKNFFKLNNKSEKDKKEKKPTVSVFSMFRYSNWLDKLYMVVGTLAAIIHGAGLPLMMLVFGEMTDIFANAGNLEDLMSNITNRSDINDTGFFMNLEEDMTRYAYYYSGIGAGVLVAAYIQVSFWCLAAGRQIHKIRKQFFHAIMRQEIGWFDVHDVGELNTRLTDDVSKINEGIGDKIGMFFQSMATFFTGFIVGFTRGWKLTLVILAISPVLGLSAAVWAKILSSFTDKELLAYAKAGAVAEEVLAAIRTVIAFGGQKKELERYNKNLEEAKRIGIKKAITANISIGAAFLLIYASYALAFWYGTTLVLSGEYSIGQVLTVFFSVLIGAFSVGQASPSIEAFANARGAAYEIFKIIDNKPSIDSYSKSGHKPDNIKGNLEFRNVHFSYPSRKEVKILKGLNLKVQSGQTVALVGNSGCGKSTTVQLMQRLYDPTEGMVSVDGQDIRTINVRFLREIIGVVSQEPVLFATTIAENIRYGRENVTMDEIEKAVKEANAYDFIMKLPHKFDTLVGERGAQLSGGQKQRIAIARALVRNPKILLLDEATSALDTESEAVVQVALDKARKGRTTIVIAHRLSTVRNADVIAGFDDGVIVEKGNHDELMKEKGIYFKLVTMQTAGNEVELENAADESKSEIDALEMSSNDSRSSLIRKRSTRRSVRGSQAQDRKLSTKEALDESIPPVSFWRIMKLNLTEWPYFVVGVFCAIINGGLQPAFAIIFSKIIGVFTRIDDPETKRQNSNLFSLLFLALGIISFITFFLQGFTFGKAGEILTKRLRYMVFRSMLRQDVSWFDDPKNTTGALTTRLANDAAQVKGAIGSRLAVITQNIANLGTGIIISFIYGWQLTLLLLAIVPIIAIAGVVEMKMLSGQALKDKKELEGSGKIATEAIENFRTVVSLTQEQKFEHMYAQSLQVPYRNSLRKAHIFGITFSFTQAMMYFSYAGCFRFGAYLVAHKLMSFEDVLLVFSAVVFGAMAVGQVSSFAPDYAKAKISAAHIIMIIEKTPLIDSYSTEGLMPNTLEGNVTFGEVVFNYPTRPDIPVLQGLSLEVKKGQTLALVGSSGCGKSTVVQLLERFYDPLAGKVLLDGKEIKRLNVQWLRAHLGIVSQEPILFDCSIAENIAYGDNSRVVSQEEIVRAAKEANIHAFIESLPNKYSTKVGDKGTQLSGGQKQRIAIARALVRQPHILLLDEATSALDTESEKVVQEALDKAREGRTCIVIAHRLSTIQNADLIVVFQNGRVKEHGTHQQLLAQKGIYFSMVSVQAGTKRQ

The target of data set [2] is Multidrug resistance-associated protein 1 (Homo sapiens, UniProt P33527). In words: Inhibition of MRP1 (unknown origin) expressed in MDCK cells assessed as increase in calcein-AM accumulation incubated for 30 mins by calcein-AM dye based fluorescence assay. The method in brief:
as §1

For data set [3], the target named is T1, Broad substrate specificity ATP-binding cassette transporter ABCG2 (Homo sapiens, UniProt Q9UNQ0).
T1 sequence (Q9UNQ0 whole entry): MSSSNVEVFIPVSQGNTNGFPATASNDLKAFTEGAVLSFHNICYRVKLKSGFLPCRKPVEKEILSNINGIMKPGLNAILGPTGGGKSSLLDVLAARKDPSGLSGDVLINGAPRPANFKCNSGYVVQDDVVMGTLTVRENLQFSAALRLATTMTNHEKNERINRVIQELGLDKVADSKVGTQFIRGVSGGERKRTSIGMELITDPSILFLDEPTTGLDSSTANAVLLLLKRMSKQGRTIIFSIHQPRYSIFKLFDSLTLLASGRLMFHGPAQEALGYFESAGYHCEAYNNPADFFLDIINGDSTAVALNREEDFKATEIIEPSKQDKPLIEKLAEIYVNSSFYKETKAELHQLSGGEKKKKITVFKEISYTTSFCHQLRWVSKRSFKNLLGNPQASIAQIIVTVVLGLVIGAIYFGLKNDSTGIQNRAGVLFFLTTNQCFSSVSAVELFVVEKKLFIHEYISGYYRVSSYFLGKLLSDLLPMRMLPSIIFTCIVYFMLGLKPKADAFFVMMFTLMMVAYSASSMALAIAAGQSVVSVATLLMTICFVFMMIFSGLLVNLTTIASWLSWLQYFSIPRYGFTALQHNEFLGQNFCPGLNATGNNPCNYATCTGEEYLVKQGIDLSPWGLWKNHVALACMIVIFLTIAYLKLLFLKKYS
In words: Inhibition of BCRP (unknown origin) expressed in MDCK cells assessed as reduction in Hoechst 33342 efflux preincubated for 30 mins followed by Hoechst 3334 addition measured after 30 mins by fluorescence assay. The method in brief: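 MDCK-BCRP monolayers (30,000 cells/well, confluent overnight) preincubated 30 min at 37 °C with compound (0.1–100 µM final). Hoechst 33342 then added (8 µM final) for 30 min. Cells fixed 20 min in 4% PFA, washed with ice-cold PBS and read at ex 340/em 485 nm. EC50 fitted from % fluorescence increase over basal vs log dose. Mean ± SEM, three experiments in triplicate.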

The target of data set [4] is MDR1 (ABCB1, P-glycoprotein) (Homo sapiens, UniProt P08183). Briefly: Activity at MDR1 in human Caco2 cells assessed as efflux ratio of apparent permeability from basolateral to apical side over apical to basolateral side. Particulars: Caco-2; call rule not given here. The method in brief:
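Caco-2 cells grown 21 days on filter inserts, then washed with HBSS and equilibrated 30 min at 37 °C. Compound at 100 µM added to the donor side and incubated 120 min at 37 °C. Papp in nm/s calculated as (VA/Area) × ([drug]acceptor/[drug]initial)/time, membrane area 0.11 cm2. BA/AB ratio from two independent experiments.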
For orientation: Passage across Caco-2 layers is used to estimate intestinal permeability.

MDR1 (ABCB1, P-glycoprotein), sequence (P08183 whole entry): as the sequence (P08183 whole entry) above
Multidrug resistance-associated protein 1, sequence (P33527 whole entry): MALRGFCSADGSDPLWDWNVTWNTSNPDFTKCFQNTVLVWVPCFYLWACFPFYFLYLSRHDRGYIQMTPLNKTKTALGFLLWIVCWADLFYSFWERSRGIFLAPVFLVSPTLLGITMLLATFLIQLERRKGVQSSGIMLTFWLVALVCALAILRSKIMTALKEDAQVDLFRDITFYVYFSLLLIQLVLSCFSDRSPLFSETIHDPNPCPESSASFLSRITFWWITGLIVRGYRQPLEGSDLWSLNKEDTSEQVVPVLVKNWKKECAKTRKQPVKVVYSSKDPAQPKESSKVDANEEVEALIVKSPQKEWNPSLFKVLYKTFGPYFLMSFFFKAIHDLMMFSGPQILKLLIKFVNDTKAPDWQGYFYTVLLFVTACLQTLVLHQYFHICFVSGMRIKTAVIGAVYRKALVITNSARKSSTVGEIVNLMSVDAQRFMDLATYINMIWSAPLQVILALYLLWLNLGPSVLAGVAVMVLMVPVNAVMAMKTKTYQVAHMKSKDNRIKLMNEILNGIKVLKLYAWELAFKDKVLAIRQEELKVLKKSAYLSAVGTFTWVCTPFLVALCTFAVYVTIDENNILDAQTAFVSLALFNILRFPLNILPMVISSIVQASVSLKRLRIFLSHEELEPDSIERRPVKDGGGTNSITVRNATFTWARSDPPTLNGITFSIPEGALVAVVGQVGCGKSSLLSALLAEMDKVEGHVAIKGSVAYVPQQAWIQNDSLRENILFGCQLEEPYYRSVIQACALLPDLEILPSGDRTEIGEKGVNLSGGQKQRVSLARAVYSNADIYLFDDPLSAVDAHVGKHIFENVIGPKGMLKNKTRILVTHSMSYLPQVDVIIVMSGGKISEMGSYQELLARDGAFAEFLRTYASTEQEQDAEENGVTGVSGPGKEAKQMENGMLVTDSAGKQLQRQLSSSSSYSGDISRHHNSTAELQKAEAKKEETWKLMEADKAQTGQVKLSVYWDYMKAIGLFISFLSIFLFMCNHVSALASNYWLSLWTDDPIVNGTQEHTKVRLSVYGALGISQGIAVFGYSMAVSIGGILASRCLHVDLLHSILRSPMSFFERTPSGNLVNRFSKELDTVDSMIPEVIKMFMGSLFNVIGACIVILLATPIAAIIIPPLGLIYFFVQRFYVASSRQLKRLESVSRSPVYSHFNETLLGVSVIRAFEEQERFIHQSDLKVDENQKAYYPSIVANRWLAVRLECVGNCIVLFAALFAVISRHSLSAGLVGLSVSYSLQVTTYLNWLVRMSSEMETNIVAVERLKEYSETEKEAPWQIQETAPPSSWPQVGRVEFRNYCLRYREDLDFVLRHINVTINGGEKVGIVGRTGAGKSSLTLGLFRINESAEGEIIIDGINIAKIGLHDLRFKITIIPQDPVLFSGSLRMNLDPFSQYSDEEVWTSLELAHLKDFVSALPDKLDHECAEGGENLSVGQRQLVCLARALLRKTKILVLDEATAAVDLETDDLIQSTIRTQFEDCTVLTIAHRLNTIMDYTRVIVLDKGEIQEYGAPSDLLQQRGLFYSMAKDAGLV

For `COc1cc2c(cc1OC)CN(Cc1ccc(-c3ccc4c(c3)C(=O)C(=O)N4)cc1)CC2`, the results for the EC50 in data set [1] (read-out: EC50), in data set [2] and in data set [3] (mdck) were 21400 nM, “Not Active” and “Not Active”, respectively. Moreover, the efflux ratio (commonly a quotient of directional permeabilities that is used to spot active efflux) in data set [4] is 8.1.
In the case of `CCCCNC(=O)Nc1ccc(-c2ccc(CN3CCc4cc(OC)c(OC)cc4C3)cc2)cc1`, the 50% effective concentration (EC50) (as a rule, the concentration giving half of the maximal effect) in data set [1] (read-out: EC50) is 320 nM; in data set [2], “Not Active”; in data set [3] (read-out: EC50), 46 µM. In addition, the efflux ratio in data set [4] worked out at 12.8.
As for `COc1cc2c(cc1OC)CN(Cc1ccc(-c3ccc(O)cc3)cc1)CC2`, the efflux ratio in data set [4] amounted to 1.3.
Regarding `CCCNC(=O)Nc1ccc(-c2ccc(CN3CCc4cc(OC)c(OC)cc4C3)cc2)cc1`, the results for the EC50 in data set [1] (read-out: EC50), in data set [2] and in data set [3] (mdck) were 1100 nM, “Not Active” and “Not Active”, respectively. Further, the efflux ratio in data set [4] was 17.6.
Turning to `COc1cc2c(cc1OC)CN(Cc1ccc(-c3ccc4c(c3)C(N3CCc5cc(OC)c(OC)cc5C3)C(=O)N4)cc1)CC2` (centres undefined), the EC50 is 1200 nM in data set [1] (read-out: EC50), “Not Active” in data set [2] and 1.8 µM in data set [3] (read-out: EC50). In addition, the efflux ratio in data set [4] worked out at 8.5.
For `CNC(=O)Nc1ccc(-c2ccc(CN3CCc4cc(OC)c(OC)cc4C3)cc2)cc1`, the figures for the EC50 in data set [1] (read-out: EC50), in data set [2] and in data set [3] (mdck) were 3100 nM, “Not Active” and “Not Active”, respectively. The efflux ratio in data set [4] was 12.8.
`COc1cc2c(cc1OC)CN(Cc1ccc(-c3ccc(NC(=O)Nc4ccccc4)cc3)cc1)CC2`: the EC50 in data set [1] (read-out: EC50) is 980 nM; in data set [2], “Not Active”; in data set [3] (mdck), “Not Active”. Moreover, the efflux ratio in data set [4] was greater than 20.
As to `COc1cc2c(cc1OC)CN(Cc1ccc(-c3ccc4[nH]cnc4c3)cc1)CC2`, the EC50 in data set [1] (read-out: EC50) is 6930 nM; in data set [2] it was “Not Active”; in data set [3] (mdck) it was “Not Active”. Moreover, the efflux ratio in data set [4] stood at 9.2.
Turning to `COc1cc2c(cc1OC)CN(Cc1ccc(-c3ccc4c(c3)CC(=O)N4)cc1)CC2`, the values for the half-maximal effective concentration (EC50) in data set [1] (read-out: EC50), in data set [2] and in data set [3] (mdck) were 1470 nM, “Not Active” and “Not Active”, respectively. Also, the efflux ratio in data set [4] worked out at 3.6.
Take `COc1cc2c(cc1OC)CN(Cc1ccc(-c3ccc4[nH]ccc4c3)cc1)CC2`: the values for the EC50 in data set [1] (read-out: EC50), in data set [2] and in data set [3] (mdck) were 21200 nM, “Not Active” and “Not Active”, respectively. In addition, the efflux ratio in data set [4] was 1.9.
In the case of `COc1cc2c(cc1OC)CN(Cc1ccc(-c3ccc4[nH]ncc4c3)cc1)CC2`, the EC50 is 900 nM in data set [1] (read-out: EC50), “Not Active” in data set [2] and “Not Active” in data set [3] (mdck). Besides, in data set [4], the efflux ratio amounted to 12.
For the compound `COc1cc2c(cc1OC)CN(Cc1ccc(-c3ccc4[nH]c(=O)[nH]c4c3)cc1)CC2`, the EC50 is 29500 nM in data set [1] (read-out: EC50), “Not Active” in data set [2] and “Not Active” in data set [3] (mdck). Moreover, the efflux ratio in data set [4] was found to be 15.
For the compound `COc1cc2c(cc1OC)CN(Cc1ccc(-c3ccc(NC(C)=O)cc3)cc1)CC2`, the EC50 in data set [1] (read-out: EC50) was 1520 nM; in data set [2] it was “Not Active”; in data set [3] (mdck), “Not Active”. The efflux ratio in data set [4] was 13.6.
As for `CCNC(=O)Nc1ccc(-c2ccc(CN3CCc4cc(OC)c(OC)cc4C3)cc2)cc1`, the figures for the EC50 in data set [1] (read-out: EC50), in data set [2] and in data set [3] (mdck) were 1700 nM, “Not Active” and “Not Active”, respectively. In addition, in data set [4], the efflux ratio was determined as 9.3.
Turning to `COc1cc2c(cc1OC)CN(Cc1ccc(-c3ccc4c(ccn4S(=O)(=O)c4ccccc4)c3)cc1)CC2`, the EC50 in data set [1] (read-out: EC50) was 19200 nM; in data set [2], “Not Active”; in data set [3] (mdck), “Not Active”. Moreover, the efflux ratio in data set [4] worked out at 4.2.
On to `COc1cc2c(cc1OC)CN(Cc1ccc(-c3ccc(NS(=O)(=O)c4ccccc4)cc3)cc1)CC2`, for which the figures for the 50% effective concentration (EC50) in data set [1] (read-out: EC50), in data set [2] and in data set [3] (mdck) were 870 nM, “Not Active” and “Not Active”, respectively. Also, the efflux ratio in data set [4] came to 15.
With `COc1cc2c(cc1OC)CN(Cc1ccc(-c3ccc(NS(C)(=O)=O)cc3)cc1)CC2`, the values for the EC50 in data set [1] (read-out: EC50), in data set [2] and in data set [3] (mdck) were 5200 nM, “Not Active” and “Not Active”, respectively. Further, the efflux ratio in data set [4] stood at 5.
With `COc1cc2c(cc1OC)CN(Cc1ccc(-c3ccc(NC(=O)c4ccccc4)cc3)cc1)CC2`, the half-maximal effective concentration (EC50) entry in data set [1] (mdck), in data set [2] and in data set [3] (mdck) was “Not Active” in each case. In data set [4], the efflux ratio came to 19.9.
